Assay results from ChEMBL document CHEMBL4330127, “Discovery of Novel Pyruvate Dehydrogenase Kinase 4 Inhibitors for Potential Oral Treatment of Metabolic Diseases” (J Med Chem, 2019).

Key:
RKO [1] = assay: Cell cycle arrest in human RKO cells assessed as accumulation at sub-G1 phase at 25 uM after 24 hrs propidium iodide staining based flow cytometry (reference value: 17.6%); assay type: functional
HCT-116 [2] = assay: Induction of apoptosis in human HCT116 cells after 24 hrs by Annexin V/propidium iodide staining based flow cytometry; assay type: functional, cell-based
HCT-116 [3] = assay: Induction of apoptosis in human HCT116 cells assessed as early apoptotic cells at 50 uM after 24 hrs by Annexin V/propidium iodide staining based flow cytometry (reference value: 4.36%); assay type: functional
RKO [4] = assay: Cell cycle arrest in human RKO cells assessed as accumulation at G2/M phase at 10 uM after 24 hrs propidium iodide staining based flow cytometry (reference value: 23.3%); assay type: functional
Summary of the method: (§1)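 HCT116 and RKO cells were treated with compound alone or with oxaliplatin for 24 h before harvest. Cells were stained with propidium iodide, and DNA content was analysed by flow cytometry. Cell-cycle phase populations, including sub-G1, are given as percentages.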

RKO [5] = assay: Cell cycle arrest in human RKO cells assessed as accumulation at S phase at 50 uM after 24 hrs propidium iodide staining based flow cytometry (reference value: 19.2%); assay type: functional
RKO [6] = assay: Induction of apoptosis in human RKO cells assessed as late apoptotic cells at 25 uM after 24 hrs by Annexin V/propidium iodide staining based flow cytometry (reference value: 7.42%); assay type: functional
HCT-116 [7] = assay: Induction of apoptosis in human HCT116 cells assessed as late apoptotic cells at 50 uM after 24 hrs by Annexin V/propidium iodide staining based flow cytometry (reference value: 8.36%); assay type: functional
[8] = target: UDP-glucuronosyltransferase 1A9 (Homo sapiens, UniProt O60656); assay: Inhibition of UGT1A9 in human liver microsomes assessed as reduction in mycophenolic acid glucuronidation by tandem mass spectrometry analysis; assay type: ADME
Summary of the method: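 Pooled human liver microsomes; test compound at final 0–50 μM in a cocktail incubation with probe substrates: midazolam 1′-hydroxylation (CYP3A), SN-38 glucuronidation (UGT1A1), trifluoperazine N-glucuronidation (UGT1A4), mycophenolic acid glucuronidation (UGT1A9), naloxone 3-glucuronidation (UGT2B7). Metabolites measured by tandem MS; IC50 determined; duplicate.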

HCT-116 [9] = assay: Induction of apoptosis in human HCT116 cells assessed as late apoptotic cells at 25 uM after 24 hrs by Annexin V/propidium iodide staining based flow cytometry (reference value: 8.36%); assay type: functional
RKO [10] = assay: Induction of apoptosis in human RKO cells assessed as late apoptotic cells at 10 uM after 24 hrs by Annexin V/propidium iodide staining based flow cytometry (reference value: 7.42%); assay type: functional
HCT-116 [11] = assay: Induction of apoptosis in human HCT116 cells assessed as necrotic cells at 10 uM after 24 hrs by Annexin V/propidium iodide staining based flow cytometry (reference value: 2.92%); assay type: functional
HCT-116 [12] = assay: Induction of apoptosis in human HCT116 cells assessed as early apoptotic cells at 10 uM after 24 hrs by Annexin V/propidium iodide staining based flow cytometry (reference value: 4.36%); assay type: functional
[13] = target: Cellular tumor antigen p53 (Homo sapiens) (UniProt P04637); assay: Induction of p53 phosphorylation at Ser-15 residue in human RKO cells after 24 hrs by Western blot analysis; assay type: cell-based
Summary of the method: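 HCT116 and RKO cells given a range of compound doses for 24 h; lysates probed by Western blot for apoptosis-related proteins (p53, BAX, BCLxL).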

RKO [14] = assay: Cell cycle arrest in human RKO cells assessed as accumulation at S phase at 25 uM after 24 hrs propidium iodide staining based flow cytometry (reference value: 19.2%); assay type: functional
RKO [15] = assay: Cell cycle arrest in human RKO cells assessed as accumulation at S phase at 10 uM after 24 hrs propidium iodide staining based flow cytometry (reference value: 19.2%); assay type: functional
HCT-116 [16] = assay: Induction of apoptosis in human HCT116 cells assessed as live cells at 10 uM after 24 hrs by Annexin V/propidium iodide staining based flow cytometry (reference value: 84.4%); assay type: functional
Cytochrome P450 1A2 = Cytochrome P450 1A2 (Homo sapiens, UniProt P05177); assay: Inhibition of CYP1A2 in human liver microsomes assessed as reduction in phenacetin-O-deethylation by tandem mass spectrometry analysis; assay type: ADME
Summary of the method: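 Pooled human liver microsomes incubated with compound at 0–50 μM final; CYP probe activities (phenacetin O-deethylation for 1A2, tolbutamide 4-hydroxylation for 2C9, omeprazole hydroxylation for 2C19, dextromethorphan O-demethylation for 2D6) run as a cocktail incubation and quantified by tandem MS; duplicates; IC50 derived.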

RKO [17] = assay: Cell cycle arrest in human RKO cells assessed as accumulation at G1/G0 phase at 10 uM after 24 hrs propidium iodide staining based flow cytometry (reference value: 39.9%); assay type: functional; summary of the method: as §1
[18] = Half life in human liver microsomes at 1 uM preincubated for 5 mins followed by NADPH/UDPGA addition by LC-MS/MS analysis; assay type: ADME, Microsome
Summary of the method: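 Pooled human liver microsomes (1.0 mg/mL) were preincubated with substrate (1 μM) at 37 °C for 5 min. NADPH and UDPGA were added and samples taken at 10, 20, 40 and 60 min. Reactions were quenched with acetonitrile, centrifuged, and the supernatant quantified by LC-MS/MS. Buspirone served as positive control.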

RKO [19] = assay: Induction of apoptosis in human RKO cells assessed as necrotic cells at 25 uM after 24 hrs by Annexin V/propidium iodide staining based flow cytometry (reference value: 0.56%); assay type: functional
RKO [20] = assay: Induction of apoptosis in human RKO cells assessed as late apoptotic cells at 50 uM after 24 hrs by Annexin V/propidium iodide staining based flow cytometry (reference value: 7.42%); assay type: functional
HCT-116 [21] = assay: Cell cycle arrest in human HCT116 cells assessed as accumulation at S phase at 25 uM after 24 hrs in presence of oxaliplatin propidium iodide staining based flow cytometry (reference value: 5.4%); assay type: functional; summary of the method: as §1
HCT-116 [22] = assay: Induction of apoptosis in human HCT116 cells assessed as live cells at 50 uM after 24 hrs by Annexin V/propidium iodide staining based flow cytometry (reference value: 84.4%); assay type: functional
[23] = target: [Pyruvate dehydrogenase (acetyl-transferring)] kinase isozyme 4, mitochondrial (Homo sapiens, UniProt Q16654); assay: Inhibition of PDK4 in HEK293T cells assessed as reduction in PDHE1alpha phosphorylation at Ser-293 residue by measuring phosphorylated PDHE1alpha level at 10 uM after 24 hrs by Western blot analysis; assay type: cell-based
Summary of the method: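 HEK293T cells grown in high-glucose DMEM with 10% FBS at 37 °C, 5% CO2. Medium renewed after 24 h, then cells exposed to compound for 24 h and lysed. 20 μg protein per lane Western blotted with antibodies to phospho-PDHE1α Ser232, Ser293 and Ser300 and to total PDHE1α. Band intensity quantified relative to control; triplicate.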

[24] = Half life in rat at 5 mg/kg, iv; assay type: ADME, organism-based; details: in vivo
HCT-116 [25] = assay: Cell cycle arrest in human HCT116 cells assessed as accumulation at G1/G0 phase at 10 uM after 24 hrs propidium iodide staining based flow cytometry (reference value: 42%); assay type: functional; summary of the method: as §1
HCT-116 [26] = assay: Induction of apoptosis in human HCT116 cells assessed as early apoptotic cells at 25 uM after 24 hrs in presence of oxaliplatin by Annexin V/propidium iodide staining based flow cytometry (reference value: 7.31%); assay type: functional

Sequence of Cytochrome P450 1A2 (P05177 whole entry): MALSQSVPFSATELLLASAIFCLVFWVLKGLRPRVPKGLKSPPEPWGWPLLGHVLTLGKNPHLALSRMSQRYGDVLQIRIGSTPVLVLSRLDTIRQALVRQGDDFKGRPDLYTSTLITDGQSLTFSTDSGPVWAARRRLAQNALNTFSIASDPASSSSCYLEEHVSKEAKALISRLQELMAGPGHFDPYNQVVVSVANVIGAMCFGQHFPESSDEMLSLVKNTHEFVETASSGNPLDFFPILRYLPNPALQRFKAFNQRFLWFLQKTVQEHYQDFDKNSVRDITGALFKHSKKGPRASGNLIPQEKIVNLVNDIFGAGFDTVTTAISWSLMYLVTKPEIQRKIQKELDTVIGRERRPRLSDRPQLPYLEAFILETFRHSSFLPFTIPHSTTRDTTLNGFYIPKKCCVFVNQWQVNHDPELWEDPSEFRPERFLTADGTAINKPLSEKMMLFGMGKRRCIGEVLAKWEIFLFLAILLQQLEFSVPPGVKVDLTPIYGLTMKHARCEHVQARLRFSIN
Sequence of [Pyruvate dehydrogenase (acetyl-transferring)] kinase isozyme 4, mitochondrial (Q16654 whole entry, looked up): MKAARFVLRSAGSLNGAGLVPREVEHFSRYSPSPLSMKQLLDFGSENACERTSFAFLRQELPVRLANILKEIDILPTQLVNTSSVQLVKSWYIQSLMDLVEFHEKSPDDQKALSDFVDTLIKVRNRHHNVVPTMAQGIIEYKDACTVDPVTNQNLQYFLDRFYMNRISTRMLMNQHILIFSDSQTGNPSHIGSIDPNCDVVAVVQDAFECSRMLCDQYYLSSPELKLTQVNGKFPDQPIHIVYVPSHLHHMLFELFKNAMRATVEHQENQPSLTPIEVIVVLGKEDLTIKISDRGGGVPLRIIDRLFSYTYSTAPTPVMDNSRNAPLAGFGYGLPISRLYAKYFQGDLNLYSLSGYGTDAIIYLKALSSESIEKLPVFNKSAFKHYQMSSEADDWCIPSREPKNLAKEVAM
Sequence of UDP-glucuronosyltransferase 1A9 (O60656 whole entry): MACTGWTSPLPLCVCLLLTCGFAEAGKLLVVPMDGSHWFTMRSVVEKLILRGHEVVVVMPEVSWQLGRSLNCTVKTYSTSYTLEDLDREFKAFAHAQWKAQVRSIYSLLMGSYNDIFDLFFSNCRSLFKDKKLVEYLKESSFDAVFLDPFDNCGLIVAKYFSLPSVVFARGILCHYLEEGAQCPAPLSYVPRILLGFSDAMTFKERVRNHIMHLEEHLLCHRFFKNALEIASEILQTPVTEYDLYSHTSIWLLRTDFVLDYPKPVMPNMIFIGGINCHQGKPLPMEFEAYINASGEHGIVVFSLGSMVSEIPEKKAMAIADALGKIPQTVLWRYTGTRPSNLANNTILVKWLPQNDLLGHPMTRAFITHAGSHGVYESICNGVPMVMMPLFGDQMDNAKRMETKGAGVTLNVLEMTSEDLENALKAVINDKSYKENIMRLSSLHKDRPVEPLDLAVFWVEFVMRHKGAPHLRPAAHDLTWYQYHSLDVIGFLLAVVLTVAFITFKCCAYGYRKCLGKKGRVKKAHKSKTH
Sequence of Cellular tumor antigen p53 (Homo sapiens) (P04637 whole entry, looked up): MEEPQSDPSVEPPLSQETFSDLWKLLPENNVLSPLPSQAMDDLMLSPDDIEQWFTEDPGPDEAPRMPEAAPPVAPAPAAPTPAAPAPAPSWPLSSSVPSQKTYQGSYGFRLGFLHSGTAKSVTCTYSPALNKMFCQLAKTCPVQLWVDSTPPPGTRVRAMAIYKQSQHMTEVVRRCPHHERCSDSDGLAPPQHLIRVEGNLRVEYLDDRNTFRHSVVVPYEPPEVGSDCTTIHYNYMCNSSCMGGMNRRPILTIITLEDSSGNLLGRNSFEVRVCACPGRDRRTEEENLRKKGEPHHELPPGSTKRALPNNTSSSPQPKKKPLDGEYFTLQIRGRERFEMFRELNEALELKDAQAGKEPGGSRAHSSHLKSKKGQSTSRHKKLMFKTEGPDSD

Cl.O=C1c2ccccc2C(=O)c2c1cccc2-c1cnn(C2CCNCC2)c1
Activity (RKO [1]): 58.7%
Activity (HCT-116 [2]): Dose-dependent effect
Activity (HCT-116 [3]): 4.1%
Activity (RKO [4]): 18.1%
Activity (RKO [5]): 2.7%
Activity (RKO [6]): 39.4%
Activity (HCT-116 [7]): 54.5%
IC50 [8]: > 50 µM
Activity (HCT-116 [9]): 23.9%
Activity (RKO [10]): 11.2%
Activity (HCT-116 [11]): 12.1%
Activity (HCT-116 [12]): 2.9%
Activity [13]: Dose-dependent effect
Activity (RKO [14]): 6%
Activity (RKO [15]): 13.8%
Activity (HCT-116 [16]): 77.9%
IC50 (Cytochrome P450 1A2): 16.3 µM
Activity (RKO [17]): 46.7%
half-life at 1 µM [18]: > 1 h
Activity (RKO [19]): 4.61%
Activity (RKO [20]): 49%
Activity (HCT-116 [21]): 12.7%
Activity (HCT-116 [22]): 21.2%
fold change (FC) [23]: 0.18
half-life [24]: 7.06 h
Activity (HCT-116 [25]): 41.6%
Activity (HCT-116 [26]): 7.7%
